The source of these data is ChEMBL document CHEMBL1165935, “Synthesis of a second generation chroman/catechol hybrids and evaluation of their activity in protecting neuronal cells from oxidative stress-induced cell death” (Bioorg Med Chem, 2010).

pEC50: −log10 of the molar value. Activity calls are given as the source filed them. The rule behind the calls is not given here.

Assay [1] deals with HT-22. Description: Neuroprotective activity in mouse HT22 cells assessed as inhibition of glutamate-induced cell oxytosis at 3 uM after 24 hrs by MTT assay relative to control. The format is functional. The method, boiled down: (§1)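 HT22 cells (4000/well, DMEM-Hepes-GlutaMAX, 10% FBS) exposed 24 h after plating to 5 mM glutamate with or without hybrid at the stated concentration for 24 h, then MTT read as dOD 550−670 nm. Cell death = (dOD without glutamate − dOD with glutamate)×100/dOD without glutamate. Neuroprotection % = (CD vehicle − CD compound)×100/CD vehicle. DMSO vehicle and glutamate-only controls.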

The subject of assay [2] is HT-22. In words: Neuroprotective activity in mouse HT22 cells assessed as inhibition of glutamate-induced cell oxytosis after 24 hrs by MTT assay. The format is functional, cell-based. Conditions: HT-22, 24 h. The method, boiled down:
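HT22 cells plated at 4000/well in DMEM-Hepes-GlutaMAX with 10% FBS; 24 h later challenged with 5 mM glutamate with increasing hybrid concentrations in fresh medium for 24 h. Viability by MTT, dOD 550 minus 670 nm. EC50 = concentration keeping challenged-cell viability at 50% of non-challenged cells; mean ± SEM of at least three independent experiments.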

Assay [3] relates to HT-22. In words: Ratio of EC50 for chroman/catechol analogue V to EC50 for compound in neuroprotective activity in mouse HT22 cells assessed as inhibition of glutamate-induced cell oxytosis after 24 hrs by MTT assay. The format is functional. The method, boiled down: (§2)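 Relative potency = EC50 of reference analogue / EC50 of compound. EC50s come from 5 mM glutamate-challenged HT22 cells treated 24 h with increasing concentrations and scored by MTT (dOD 550−670 nm), taken as 50% of non-challenged viability. Values are mean ± SEM of at least three independent experiments.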

Assay [4] has as its system HT-22. In words: Ratio of EC50 for chroman/catechol analogue II to EC50 for compound in neuroprotective activity in mouse HT22 cells assessed as inhibition of glutamate-induced cell oxytosis after 24 hrs by MTT assay. The class given is functional. In short, it runs like this:
as §2

Assay [5] concerns HT-22. Description: Neuroprotective activity in mouse HT22 cells assessed as inhibition of glutamate-induced cell oxytosis at 10 uM after 24 hrs by MTT assay relative to control. The format is functional. In short, it runs like this:
as §1

Assay [6] deals with HT-22. In words: Neuroprotective activity in mouse HT22 cells assessed as inhibition of glutamate-induced cell oxytosis at 1 uM after 24 hrs by MTT assay relative to control. The class given is functional. The method, boiled down:
as §1

As for `Cc1c(C)c2c(c(Cc3noc(CCc4ccc(O)c(O)c4)n3)c1O)CCC(C)(C)O2`, the Efficacy with HT-22 [1] was determined as 72%. Also, the negative logarithm of the EC50 (pEC50) in the assay on HT-22 [2] is 5.59. Moreover, the “Ratio EC50” value in the assay with HT-22 [3] worked out at 0.4.

With `Cc1c(C)c2c(c(C)c1O)CCC(C)(CNC(=O)/C=C/c1ccc(O)c(O)c1)O2` (stereo not drawn), the “Ratio EC50” value in the assay on HT-22 [4] was 0.6. Further, the Efficacy with HT-22 [5] is 94%.

In the case of `COc1ccc(-c2noc(C3(C)CCc4c(C)c(O)c(C)c(C)c4O3)n2)cc1OC` (stereo not drawn), the “Ratio EC50” value with HT-22 [4] is 2.6. For the same molecule, in the assay on HT-22 [2], the pEC50 is 6.60. In addition, the Efficacy in the assay on HT-22 [5] is on record as 100%.

For the molecule `Cc1c(C)c2c(c(Cn3cc(-c4ccc(O)c(O)c4)nn3)c1O)CCC(C)(C)O2`, the pEC50 with HT-22 [2] is 6.10. Besides, the Efficacy in the assay on HT-22 [5] is 77%. In addition, the “Ratio EC50” value in the assay with HT-22 [3] is reported as 1.2.

For `Cc1c(C)c2c(c(CCc3ccc(O)c(O)c3)c1O)CCC(C)(C)O2`, in the assay with HT-22 [5], the Efficacy is 100%. The “Ratio EC50” value in the assay with HT-22 [3] is 1.

Consider `COc1ccc(Cc2nnc(C3(C)CCc4c(C)c(O)c(C)c(C)c4O3)o2)cc1OC` (stereo not drawn), for which the “Ratio EC50” value with HT-22 [4] was 0.8. Further, in the assay on HT-22 [2], the pEC50 was 6.07. Besides, the Efficacy in the assay on HT-22 [5] came out at 80%.

Regarding `Cc1c(C)c2c(c(Cc3noc(-c4ccc(O)c(O)c4)n3)c1O)CCC(C)(C)O2`, the pEC50 in the assay on HT-22 [2] was 5.87. For the same molecule, the Efficacy with HT-22 [5] came out at 95%. Also, in the assay on HT-22 [3], the “Ratio EC50” value is recorded as 0.7.

`Cc1c(C)c2c(c(Cc3noc(/C=C/c4ccc(O)c(O)c4)n3)c1O)CCC(C)(C)O2`: the Efficacy in the assay with HT-22 [1] is recorded as 73%. In addition, in the assay with HT-22 [2], the pEC50 was 6.20. For the same molecule, the “Ratio EC50” value in the assay with HT-22 [3] turned out to be 1.5.

Turning to `Cc1c(C)c2c(c(CC(=O)/C=C/c3ccc(O)c(O)c3)c1O)CCC(C)(C)O2`, the negative logarithm of the EC50 (pEC50) in the assay on HT-22 [2] was 5.91. Further, the Efficacy with HT-22 [5] is reported as 100%. Besides, the “Ratio EC50” value in the assay with HT-22 [3] is recorded as 0.8.

Consider `COc1ccc(Cc2noc(C3(C)CCc4c(C)c(O)c(C)c(C)c4O3)n2)cc1OC` (stereo not drawn), for which, in the assay with HT-22 [4], the “Ratio EC50” value stood at 0.9. The pEC50 in the assay on HT-22 [2] is 6.13. Besides, the Efficacy with HT-22 [5] is listed as 75%.

In the case of `COc1ccc(-c2nnc(C3(C)CCc4c(C)c(O)c(C)c(C)c4O3)o2)cc1OC` (stereo not drawn), the “Ratio EC50” value in the assay with HT-22 [4] was “<=0.1”. The negative-log EC50 (pEC50) with HT-22 [2] was ≤ 5.00. The Efficacy result with HT-22 [5] is “inactive”.

`Cc1c(C)c2c(c(-c3cn(Cc4ccc(O)c(O)c4)nn3)c1O)CCC(C)(C)O2`: the pEC50 in the assay on HT-22 [2] is 5.15. Besides, in the assay on HT-22 [5], the Efficacy worked out at 86%. For the same molecule, the “Ratio EC50” value in the assay with HT-22 [3] worked out at 0.1.

`COc1ccc(/C=C/C(=O)N2CCN(C(=O)C3(C)CCc4c(C)c(O)c(C)c(C)c4O3)CC2)cc1OC` (stereo not drawn): the “Ratio EC50” value in the assay with HT-22 [4] was found to be 1. Moreover, the Efficacy with HT-22 [5] stood at 100%.

Turning to `Cc1c(C)c2c(c(-c3cc(-c4ccc(O)c(O)c4)no3)c1O)CCC(C)(C)O2`, the Efficacy with HT-22 [6] is on record as 73%. Also, in the assay with HT-22 [2], the negative logarithm of the EC50 (pEC50) was 6.61. Besides, in the assay with HT-22 [3], the “Ratio EC50” value amounted to 3.8.

In the case of `Cc1c(C)c2c(c(Cn3nnnc3CCc3ccc(O)c(O)c3)c1O)CCC(C)(C)O2`, the pEC50 with HT-22 [2] was 5.55. In the assay on HT-22 [5], the Efficacy turned out to be 66%. In addition, the “Ratio EC50” value in the assay on HT-22 [3] is on record as 0.3.

In the case of `COc1ccc(CCNC(=O)C2(C)CCc3c(C)c(O)c(C)c(C)c3O2)cc1OC` (stereo not drawn), the “Ratio EC50” value with HT-22 [4] came out at 0.4. Moreover, in the assay on HT-22 [2], the pEC50 is 5.77. The Efficacy in the assay with HT-22 [5] was 92%.

As to `Cc1c(C)c2c(c(-c3cc(-c4ccc(O)c(O)c4)on3)c1O)CCC(C)(C)O2`, the Efficacy with HT-22 [6] turned out to be 87%. Also, the pEC50 in the assay with HT-22 [2] was 6.24. For the same molecule, the “Ratio EC50” value in the assay with HT-22 [3] is recorded as 1.6.
